ChEMBL document CHEMBL4732243, “Design, synthesis, and structure activity relationship analysis of new betulinic acid derivatives as potent HIV inhibitors” (Eur J Med Chem, 2021)

Assays:
[1] = test system: MT4; assay: Cytotoxicity against human MT4 cells assessed as reduction in cell viability incubated for 2 days by CytoTox-Glo cytotoxicity assay; assay type: cell-based; details: mt4, 48 h, time 2 day
Summary of the method: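 Mock-infected MT-4 cells cultured 2 days with a range of compound concentrations. Viability measured by CytoTox-Glo, following the kit protocol, as percent viable cells. CC50 is the concentration giving a 50% reduction in cell viability.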

[2] = test system: Human immunodeficiency virus 1; assay: Antiviral activity against HIV-1 NL4-3 infected in human MT4 cells assessed as reduction in p24 gag protein incubated for 4 days by ELISA; assay type: functional, organism-based; details: Human immunodeficiency virus 1, NL4-3, MT4, 96 h
Summary of the method: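 MT-4 cells infected with HIV-1 NL4-3 at MOI 0.01, serial compound concentrations, in 96-well format. Supernatant p24 antigen measured by capture ELISA on day 4 post-infection. IC50 is the concentration that inhibits NL4-3 replication by 50%. Bevirimat run in parallel as the reference.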

Structure (SMILES)	CC50 [1] [nM]	IC50 ([2]; read-out: IC50) [nM]	IC50 ([2]; read-out: pIC50 (converted)) [nM]
C=C(C)[C@@H]1CC[C@]2(C(=O)N3CCN(C(=O)/C=C/c4ccc(OCOC)c(OCc5cccc(Cl)c5)c4)CC3)CC[C@]3(C)[C@H](CC[C@@H]4[C@@]5(C)CC[C@H](OC(=O)CC(C)(C)C(=O)O)C(C)(C)[C@@H]5CC[C@]43C)[C@@H]12	> 2000	460	
C=C(C)[C@@H]1CC[C@]2(C(=O)N3CCN(C(=O)/C=C/c4ccc(N(C)C)cc4)CC3)CC[C@]3(C)[C@H](CC[C@@H]4[C@@]5(C)CC[C@H](OC(=O)CC(C)(C)C(=O)O)C(C)(C)[C@@H]5CC[C@]43C)[C@@H]12	> 2000	27	26.9
C=C(C)[C@@H]1CC[C@]2(C(=O)N3CCN(C(=O)/C=C/c4cn(C)c5ccccc45)CC3)CC[C@]3(C)[C@H](CC[C@@H]4[C@@]5(C)CC[C@H](OC(=O)CC(C)(C)C(=O)O)C(C)(C)[C@@H]5CC[C@]43C)[C@@H]12	> 2000	140	141
C=C(C)[C@@H]1CC[C@]2(C(=O)N3CCN(C(=O)/C=C/c4ccc(O)c(OCCCCCCCC)c4)CC3)CC[C@]3(C)[C@H](CC[C@@H]4[C@@]5(C)CC[C@H](OC(=O)CC(C)(C)C(=O)O)C(C)(C)[C@@H]5CC[C@]43C)[C@@H]12		> 1000	
C=C(C)[C@@H]1CC[C@]2(CN3CCN(C(=O)/C=C/c4ccc5c(c4)OCO5)CC3)CC[C@]3(C)[C@H](CC[C@@H]4[C@@]5(C)CC[C@H](OC(=O)CC(C)(C)C(=O)O)C(C)(C)[C@@H]5CC[C@]43C)[C@@H]12		> 1000	
C=C(C)[C@@H]1CC[C@]2(C(=O)N3CCN(C(=O)/C=C/c4ccc(OC)c(Cl)c4)CC3)CC[C@]3(C)[C@H](CC[C@@H]4[C@@]5(C)CC[C@H](OC(=O)CC(C)(C)C(=O)O)C(C)(C)[C@@H]5CC[C@]43C)[C@@H]12	> 2000	130	129
C=C(C)[C@@H]1CC[C@]2(C(=O)N3CCN(C(=O)/C=C/c4ccc(OCCCCCCCC)c(OCCCCCCCC)c4)CC3)CC[C@]3(C)[C@H](CC[C@@H]4[C@@]5(C)CC[C@H](OC(=O)CC(C)(C)C(=O)O)C(C)(C)[C@@H]5CC[C@]43C)[C@@H]12		> 1000	
C=C(C)[C@@H]1CC[C@]2(C(=O)N3CCN(C(=O)CCc4ccc5c(c4)OCO5)CC3)CC[C@]3(C)[C@H](CC[C@@H]4[C@@]5(C)CC[C@H](OC(=O)CC(C)(C)C(=O)O)C(C)(C)[C@@H]5CC[C@]43C)[C@@H]12	> 2000	22	21.9
C=C(C)[C@@H]1CC[C@]2(C(=O)N3CCN(C(=O)/C=C/c4ccc(OCc5cccc([N+](=O)[O-])c5)c(OC)c4)CC3)CC[C@]3(C)[C@H](CC[C@@H]4[C@@]5(C)CC[C@H](OC(=O)CC(C)(C)C(=O)O)C(C)(C)[C@@H]5CC[C@]43C)[C@@H]12	> 2000	750	759
C=C(C)[C@@H]1CC[C@]2(C(=O)CC(=O)CC(C)(C)C(=O)O)CC[C@]3(C)[C@H](CC[C@@H]4[C@@]5(C)CC[C@H](OC(=O)/C=C/c6ccc(OCOC)c(OCOC)c6)C(C)(C)[C@@H]5CC[C@]43C)[C@@H]12		> 1000	
C=C(C)[C@@H]1CC[C@]2(C(=O)N3CCN(C(=O)/C=C/c4ccc([N+](=O)[O-])cc4)CC3)CC[C@]3(C)[C@H](CC[C@@H]4[C@@]5(C)CC[C@H](OC(=O)CC(C)(C)C(=O)O)C(C)(C)[C@@H]5CC[C@]43C)[C@@H]12	> 2000	110	110
C=C(C)[C@@H]1CC[C@]2(C(=O)N3CCN(C(=O)CC(C)(C)C(=O)O)CC3)CC[C@]3(C)[C@H](CC[C@@H]4[C@@]5(C)CC[C@H](ON6CCN(C(=O)CC(C)(C)C(=O)O)CC6)C(C)(C)[C@@H]5CC[C@]43C)[C@@H]12	> 2000	14	14.1
C=C(C)[C@@H]1CC[C@]2(C(=O)N3CCN(C(=O)CC(C)(C)C(=O)O)CC3)CC[C@]3(C)[C@H](CC[C@@H]4[C@@]5(C)CC[C@H](O)C(C)(C)[C@@H]5CC[C@]43C)[C@@H]12		> 1000	
C=C(C)[C@@H]1CC[C@]2(C(=O)OCCCOC(=O)/C=C/c3ccc(N(C)C)cc3)CC[C@]3(C)[C@H](CC[C@@H]4[C@@]5(C)CC[C@H](OC(=O)CC(C)(C)C(=O)O)C(C)(C)[C@@H]5CC[C@]43C)[C@@H]12		> 1000	
C=C(C)[C@@H]1CC[C@]2(C(=O)N3CCN(CCCCC(=O)N4CCN(C(=O)/C=C/c5ccc6c(c5)OCO6)CC4)CC3)CC[C@]3(C)[C@H](CC[C@@H]4[C@@]5(C)CC[C@H](OC(=O)CC(C)(C)C(=O)O)C(C)(C)[C@@H]5CC[C@]43C)[C@@H]12	> 2000		
C=C(C)[C@@H]1CC[C@]2(C(=O)N3CCN(C(=O)CC(C)(C)C(=O)O)CC3)CC[C@]3(C)[C@H](CC[C@@H]4[C@@]5(C)CC[C@H](Oc6ccc7c(c6)OCO7)C(C)(C)[C@@H]5CC[C@]43C)[C@@H]12		> 1000	

Structure (SMILES)	CC50 [1] [nM]	IC50 ([2]; read-out: IC50) [nM]	IC50 ([2]; read-out: pIC50 (converted)) [nM]
C=C(C)[C@@H]1CC[C@]2(C(=O)N3CCN(C(=O)CCC(=O)Nc4nccs4)CC3)CC[C@]3(C)[C@H](CC[C@@H]4[C@@]5(C)CC[C@H](OC(=O)CC(C)(C)C(=O)O)C(C)(C)[C@@H]5CC[C@]43C)[C@@H]12	> 2000	40	39.8
C=C(C)[C@@H]1CC[C@]2(C(=O)N3CCN(C(=O)/C=C/c4cccc(OCc5cccc([N+](=O)[O-])c5)c4)CC3)CC[C@]3(C)[C@H](CC[C@@H]4[C@@]5(C)CC[C@H](OC(=O)CC(C)(C)C(=O)O)C(C)(C)[C@@H]5CC[C@]43C)[C@@H]12	> 2000	580	575
C=C(C)[C@@H]1CC[C@]2(C(=O)N3CCN(C(=O)/C=C/c4ccc5c(c4)OCCO5)CC3)CC[C@]3(C)[C@H](CC[C@@H]4[C@@]5(C)CC[C@H](OC(=O)CC(C)(C)C(=O)O)C(C)(C)[C@@H]5CC[C@]43C)[C@@H]12	> 2000	50	50.1
C=C(C)[C@@H]1CC[C@]2(C(=O)N3CCN(C(=O)/C=C/c4cccc(C(F)(F)F)c4)CC3)CC[C@]3(C)[C@H](CC[C@@H]4[C@@]5(C)CC[C@H](OC(=O)CC(C)(C)C(=O)O)C(C)(C)[C@@H]5CC[C@]43C)[C@@H]12	> 2000	560	562
C=C(C)[C@@H]1CC[C@]2(C(=O)OCCCCCCCCN3CCN(C(=O)/C=C/c4ccc5c(c4)OCO5)CC3)CC[C@]3(C)[C@H](CC[C@@H]4[C@@]5(C)CC[C@H](OC(=O)CC(C)(C)C(=O)O)C(C)(C)[C@@H]5CC[C@]43C)[C@@H]12		> 1000	
C=C(C)[C@@H]1CC[C@]2(C(=O)N3CCN(C(=O)/C=C/c4ccc(OCOC)c(OCOC)c4)CC3)CC[C@]3(C)[C@H](CC[C@@H]4[C@@]5(C)CC[C@H](OC(=O)CC(C)(C)C(=O)O)C(C)(C)[C@@H]5CC[C@]43C)[C@@H]12	> 2000		
C=C(C)[C@@H]1CC[C@]2(C(=O)O)CC[C@]3(C)[C@H](CC[C@@H]4[C@@]5(C)CC[C@H](OC(=O)/C=C/c6ccc(OCOC)c(OCOC)c6)C(C)(C)[C@@H]5CC[C@]43C)[C@@H]12		> 1000	
C=C(C)[C@@H]1CC[C@]2(C(=O)O)CC[C@]3(C)[C@H](CC[C@@H]4[C@@]5(C)CC[C@H](OC(=O)CC(C)(C)C(=O)O)C(C)(C)[C@@H]5CC[C@]43C)[C@@H]12 [BEVIRIMAT]	> 2000		
C=C(C)[C@@H]1CC[C@]2(C(=O)CC(C)=O)CC[C@]3(C)[C@H](CC[C@@H]4[C@@]5(C)CC[C@H](OC(=O)/C=C/N6CCN(C(=O)OC(C)(C)C)CC6)C(C)(C)[C@@H]5CC[C@]43C)[C@@H]12		> 1000	
C=C(C)[C@@H]1CC[C@]2(C(=O)CC(=O)CC(C)(C)C(=O)O)CC[C@]3(C)[C@H](CC[C@@H]4[C@@]5(C)CC[C@H](OC(=O)/C=C/N6CCN(C(=O)OC(C)(C)C)CC6)C(C)(C)[C@@H]5CC[C@]43C)[C@@H]12		> 1000	
C=C(C)[C@@H]1CC[C@]2(C(=O)N3CCN(C(=O)/C=C/c4ccc(OC)c(OC)c4)CC3)CC[C@]3(C)[C@H](CC[C@@H]4[C@@]5(C)CC[C@H](OC(=O)CC(C)(C)C(=O)O)C(C)(C)[C@@H]5CC[C@]43C)[C@@H]12	> 2000		
C=C(C)[C@@H]1CC[C@]2(C(=O)N3CCN(C(=O)/C=C/c4ccc(OCOC)c(OCCCCCCCC)c4)CC3)CC[C@]3(C)[C@H](CC[C@@H]4[C@@]5(C)CC[C@H](OC(=O)CC(C)(C)C(=O)O)C(C)(C)[C@@H]5CC[C@]43C)[C@@H]12		> 1000	
C=C(C)[C@@H]1CC[C@]2(C(=O)O)CC[C@]3(C)[C@H](CC[C@@H]4[C@@]5(C)CC[C@H](OC(=O)/C=C/c6ccc7c(c6)OCO7)C(C)(C)[C@@H]5CC[C@]43C)[C@@H]12		> 1000	
C=C(C)[C@@H]1CC[C@]2(C(=O)N3CCN(C(=O)/C=C/c4ccc(OCc5cccc(Cl)c5)c(OC)c4)CC3)CC[C@]3(C)[C@H](CC[C@@H]4[C@@]5(C)CC[C@H](OC(=O)CC(C)(C)C(=O)O)C(C)(C)[C@@H]5CC[C@]43C)[C@@H]12		> 1000	
C=C(C)[C@@H]1CC[C@]2(C(=O)N3CCN(C(=O)CC(C)(C)C(=O)O)CC3)CC[C@]3(C)[C@H](CC[C@@H]4[C@@]5(C)CC[C@H](OC(=O)/C=C/c6ccc7c(c6)OCO7)C(C)(C)[C@@H]5CC[C@]43C)[C@@H]12		> 1000	
C=C(C)[C@@H]1CC[C@]2(C(=O)N3CCN(C(=O)/C=C/c4ccc(OCCCCCCCC)c(OC)c4)CC3)CC[C@]3(C)[C@H](CC[C@@H]4[C@@]5(C)CC[C@H](OC(=O)CC(C)(C)C(=O)O)C(C)(C)[C@@H]5CC[C@]43C)[C@@H]12		> 1000	
